Only some compounds are listed: those with a hit (about 2.9% of all), similar ones and a draw of the others.
DENV2 CPE rescue: inhibitors of DENV2 cytopathic effect; CPE inhibition, % at 9.99 µM; 350,000 tested, 1.7% active; AID 651640; DENV2-infected cells, cytopathic effect rescue, plate reader; in the data active means CPE inhibition above about 20%, passing the limit was not always enough; inconclusive means no clear call, values can overlap the other calls; tested in BHK-21 cells;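 further: 0% = median of neutral control wells and 100% = median of positive control wells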
SIRT5 inh: inhibitors of human sirtuin-5 desuccinylase | Q9NXA8 | Purified SirT5, succinyl-peptide AMC, trypsin-coupled fluorescence | inhibition, % at 15 µM | 330,000 tested, 1.1% active | AID 652115; in the data active means inhibition above about 15%; inconclusive means no clear call, values can overlap the other calls
Target sequence (Q9NXA8 whole entry, looked up): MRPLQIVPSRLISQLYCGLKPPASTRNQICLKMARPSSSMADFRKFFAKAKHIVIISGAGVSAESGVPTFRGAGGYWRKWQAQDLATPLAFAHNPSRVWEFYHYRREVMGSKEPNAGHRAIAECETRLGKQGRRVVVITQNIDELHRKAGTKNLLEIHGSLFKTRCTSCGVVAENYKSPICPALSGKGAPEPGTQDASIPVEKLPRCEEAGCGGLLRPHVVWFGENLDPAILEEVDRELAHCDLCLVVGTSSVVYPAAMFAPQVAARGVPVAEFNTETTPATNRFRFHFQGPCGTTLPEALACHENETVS
E-sel inducer: induces E-selectin expression in human endothelial cells; activation, % at 7.58 µM; AID 686992; HUVEC E-selectin immunofluorescence imaging; normalized: neutral wells 0, TNF-alpha wells 100; 260,000 tested, 0.37% active;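 active means mean E-selectin-positive cell signal at least 10% of the positive control, reached in at least 60% of replicates, without over 20% cell loss; inconclusive means no rule given, readout overlaps actives, possibly toxicity-flagged; inactive means the rest, including those meeting only one limit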
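Material: HUVEC primary endothelial cells; Amount: 3,000 cells per well; Dosing: single concentration; Medium: EGM-2 growth medium on 0.1% gelatin-coated wells; Read-out basis: percent E-selectin-positive cells; Signal: immunofluorescence imaging; Control set: TNF-alpha, DMSO.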
* marks the source's active call; other numbers are inactive results; ? = inconclusive; . = no result shown; ! = a repeat was not active.

SMILES	DENV2 CPE rescue	SIRT5 inh	E-sel inducer
Cc1cn([C@H](C(=O)NCCCCCCCCCCC(=O)N2CCN(C(=O)OC(C)(C)C)CC2)[C@@H](C)O)nn1	.	2.1	-0.1
Cc1ccc(C(C(=O)NC(C)(C)C)N(C(=O)CCC(=O)Nc2ccccn2)c2ccccc2F)cc1 (configuration not stated)	1.4	19.1*	2.3
CCOC(=O)c1c(NC(=O)c2cccc(N3C(=O)CCC3=O)c2)sc2c1CCN(CC)C2	4.4	6.5	-0.1
O=C(O)[C@@H]1[C@@H](CO)[C@@H]2Cn3c(ccc(C4=CCCCC4)c3=O)[C@@H]2N1Cc1ccc2c(c1)OCO2	6.8	-0.3	-0.2
CSc1ccc(CCNS(=O)(=O)c2ccc3c(c2)C(C)(C)C(=O)N3C)cc1	3.4	-3.0	.
C/C=C/c1cnc2c(c1)C(=O)N([C@@H](C)CO)C[C@@H](C)[C@@H](CN(C)S(=O)(=O)c1ccc(OC)cc1)O2	-4.8	-2.4	.
Cc1noc(C)c1NC(=O)Nc1cccc2c1O[C@H](CN(C)Cc1ccc(C(F)(F)F)cc1)[C@H](C)CN([C@@H](C)CO)C2=O	20.8*	3.5	-5.0
Cc1ccc2nc(N3C(=O)C(O)=C(C(=O)c4ccc(C)o4)C3c3ccc(O)cc3)sc2c1 (configuration not stated)	?	22.4*	-0.4
O=C(CSc1nnc(CN2CCCCC2)n1-c1ccccc1)c1ccc2c(c1)OCO2	.	1.7	.
C[C@H]1CCCCO[C@@H](CN(C)C(=O)Nc2ccc(C(F)(F)F)cc2)[C@@H](C)CN([C@@H](C)CO)C(=O)c2cc(NC(=O)Cc3ccccc3)ccc2O1	18.8	.	0.5
COc1ccccc1-c1ccc([C@@H]2C[C@H]3[C@H](CON3C)CN2C(=O)c2ccc(-c3ccccc3)cc2)cc1	38.2*	-4.1	0.9
O=C(C1CCC1)N1CC[C@@H]2[C@@H](CO)Nc3ccc(C#Cc4cccc(F)c4)cc3[C@@H]21	-0.7	1.0	6.6
O=C(Nc1cc(F)ccc1F)N1CCCCN2[C@@H](CO)[C@H](c3ccc(-c4ccccc4)cc3)[C@@H]2C1	12.1	10.1	-0.3
C[C@H](CO)N1C[C@H](C)[C@H](CN(C)Cc2ccc(C(=O)Nc3ccccc3N)cc2)Oc2ccc(NC(=O)Cc3ccccc3)cc2CC1=O	32.1*	.	10.2
CN(C[C@H]1[C@@H](c2ccc(C3=CCCC3)cc2)[C@@H](CO)N1CCC(F)(F)F)S(C)(=O)=O	-3.6	24.7*	0.6
COCC(=O)N1[C@@H](CO)[C@@H](c2ccccc2)C12CN(C(=O)c1ccc(F)cc1)C2	2.9	3.5	0.0
COc1ccc(S(=O)(=O)N(C)C[C@H]2OCCCC[C@H](C)Oc3ccc(N(C)C)cc3C(=O)N([C@H](C)CO)C[C@@H]2C)cc1	23.3*!	7.9	0.7
COC(=O)c1c(C)nc(C)c(C(=O)OC)c1-c1ccc(OC)cc1	-3.9	-3.8	.
COc1ccc(CN(C)C[C@H]2Oc3ccc(NC(=O)Nc4ccc(F)cc4)cc3CC(=O)N([C@H](C)CO)C[C@@H]2C)cc1	1.1	3.9	11.7
Cc1ccc(S(=O)(=O)N(C)C[C@@H]2OCCCC[C@@H](C)Oc3ccc(NS(=O)(=O)c4ccccc4)cc3C(=O)N([C@H](C)CO)C[C@H]2C)cc1	2.7	21.6*	0.0
CC(C)NC(=O)Nc1ccc2c(c1)CC(=O)N([C@@H](C)CO)C[C@@H](C)[C@@H](CN(C)Cc1ccc(C(=O)Nc3ccccc3N)cc1)O2	11.5	-8.6	1.1
O=C(O)c1ccccc1/C=N/Nc1ccc(S(=O)(=O)N2CCOCC2)cc1[N+](=O)[O-]	-1.2	3.7	.
O=S(=O)(c1ccc(F)cc1)N1CCCCN2[C@@H](CO)[C@@H](c3ccc(-c4ccccc4F)cc3)[C@@H]2C1	-6.8	15.9*	.
Cc1ccc([C@@H]2[C@@H]3C(=O)N(c4ccccc4)C(=O)[C@@H]3[C@]3(Cc4ccccc4)C(=O)N(CC4CC4)CC(=O)N23)o1	-2.4	.	0.0
COc1ccc(NC(=O)N2CC(=O)N3[C@H](CO)[C@@H](c4ccc(/C=C/c5ccccc5)cc4)[C@H]3C2)cc1	-5.5	3.8	-0.5
SMILES	DENV2 CPE rescue	SIRT5 inh	E-sel inducer
CC(C)Sc1nnc(-c2ccc(S(=O)(=O)N3CCOCC3)cc2)n1C	-3.5	.	0.5
COc1ccc(NC(=O)Nc2ccc3c(c2)CC(=O)N([C@@H](C)CO)C[C@@H](C)[C@H](CN(C)S(=O)(=O)c2ccc(OC)cc2)O3)cc1	.	6.0	0.2
O=C(CN1CCOCC1)NCC[C@H]1CC[C@H](NC(=O)Cc2ccccn2)[C@@H](CO)O1	24.4*	1.0	0.3
O=C(CC(F)(F)F)N1C[C@@H]2[C@H](c3ccccc31)[C@H](CO)N2C(=O)c1ccncc1	-4.7	5.6	0.2
CC1(C)CC2CC(C)(CN2S(=O)(=O)c2ccc(C(=O)Nc3ccc(S(=O)(=O)N4CCOCC4)cc3)cc2)C1 (configuration not stated)	-2.7	1.8	1.6
Cc1ccc(S(=O)(=O)Nc2ccc3c(c2)C(=O)N([C@H](C)CO)C[C@@H](C)[C@H](CN(C)C(=O)NC2CCCCC2)O3)cc1	40.8*	-2.3	5.0
O=S(=O)(c1cccc2cccnc12)N1CCN(Cc2ccc(OCCO)cc2)CC1	41.2*	-2.0	.
COc1ccc(NC(=O)COc2cccc(-n3cnnn3)c2)cc1	-2.6	-8.9	13.6
C[C@H]1CN([C@@H](C)CO)C(=O)Cc2cc(NC(=O)CCC(F)(F)F)ccc2O[C@@H]1CN(C)Cc1ccc(C(=O)Nc2ccccc2N)cc1	7.4	11.5	.
CCOc1ccc(OCC(=O)N(C)c2c(N)n(Cc3ccccc3)c(=O)[nH]c2=O)cc1	24.7*	-2.5	-0.2
C[C@@H]1CN([C@H](C)CO)C(=O)c2cc(NC(=O)CCCCCC(=O)Nc3ccccc3N)ccc2O[C@H]1CN(C)S(=O)(=O)c1cccs1	5.2	.	.
CO[C@H]1CN(C)C(=O)c2cccc(C#N)c2OC[C@H]2O[C@H](CC[C@H]2OC)CCN(C)C(=O)[C@@H]1C	-1.2	1.3	0.1
C[C@H]1CN([C@@H](C)CO)C(=O)Cc2cc(NS(C)(=O)=O)ccc2O[C@H]1CN(C)CC1CC1	-12.5	3.2	0.6
NC1(C#Cc2ccc3oc(=O)c(-n4cc(C5(O)CCCCC5)nn4)cc3c2)CCCCC1	?	.	-0.1
C[C@H]1CN([C@@H](C)CO)C(=O)Cc2cc(NC(=O)c3ccncc3)ccc2O[C@@H]1CN(C)Cc1ccc(C(=O)Nc2ccccc2N)cc1	-10.8	10.6	-8.9
CCC(=C(c1ccc(OC)cc1)c1ccc(OC)cc1)c1cn(CC(O)CN(CCO)CCO)c2ccccc12 (configuration not stated)	-3.5	.	-1.3
NNC(=O)Cn1c2ccccc2c2ccccc21	-1.8	-3.0	0.2
CC(C)CN(C(=O)c1cc(Cl)nc2ccccc12)c1c(N)n(Cc2ccccc2)c(=O)[nH]c1=O	55.9*	-1.6	-1.6
O=C(CSc1nc2c(oc3ccccc32)c(=O)n1CC1CCCO1)NCc1ccccc1 (configuration not stated)	71.9*	-5.6	0.2
O=C(O)C1CCC(Cn2c(SCc3cc(=O)n4cc(Br)ccc4n3)nc3ccsc3c2=O)CC1 (configuration not stated)	9.1	16.7*	-0.1
COc1ccccc1C(=O)Nc1ccc2c(c1)OC[C@H](C)NC[C@@H](C)[C@H](OC)CN(C)C2=O	-9.3	0.1	0.1
COc1cccc(S(=O)(=O)N(C)C[C@@H]2Oc3cc(C#CCC(C)C)ccc3S(=O)(=O)N([C@H](C)CO)C[C@H]2C)c1	10.0	8.9	0.3
c1ccc2[nH]c(CSc3nccs3)nc2c1	.	-5.9	.
COc1ccc(C2(C)NC(=O)N(CC(=O)c3cc(C)n(C4CC4)c3C)C2=O)cc1 (configuration not stated)	36.8*	-0.9	.
